A selection: hits, their analogues and other compounds. The true share with any hit is near 0.72%.
mIAP block – mouse IAP inhibition. inhibition, % at 10 µM. purified mouse IAP, CDP-Star luminescence, 30 min. AID 2806. hit rate 0.2% among 330,000;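 active = inhibition of at least 40% at 10 µM in the primary screen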;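 also: plate controls were DMSO with enzyme for no effect and no enzyme wells for full effect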
hIAP act – human IAP activation. P09923. purified human IAP, CDP-Star luminescence, 30 min; stronger effect = higher value; 1 = vehicle-only enzyme, 0 = enzyme-free background. activation factor at 10 µM. hit rate 0.16% among 330,000;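 active = activation factor of the enzyme at least 2-fold when tested at 20 µM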
Target sequence (P09923 whole entry, looked up): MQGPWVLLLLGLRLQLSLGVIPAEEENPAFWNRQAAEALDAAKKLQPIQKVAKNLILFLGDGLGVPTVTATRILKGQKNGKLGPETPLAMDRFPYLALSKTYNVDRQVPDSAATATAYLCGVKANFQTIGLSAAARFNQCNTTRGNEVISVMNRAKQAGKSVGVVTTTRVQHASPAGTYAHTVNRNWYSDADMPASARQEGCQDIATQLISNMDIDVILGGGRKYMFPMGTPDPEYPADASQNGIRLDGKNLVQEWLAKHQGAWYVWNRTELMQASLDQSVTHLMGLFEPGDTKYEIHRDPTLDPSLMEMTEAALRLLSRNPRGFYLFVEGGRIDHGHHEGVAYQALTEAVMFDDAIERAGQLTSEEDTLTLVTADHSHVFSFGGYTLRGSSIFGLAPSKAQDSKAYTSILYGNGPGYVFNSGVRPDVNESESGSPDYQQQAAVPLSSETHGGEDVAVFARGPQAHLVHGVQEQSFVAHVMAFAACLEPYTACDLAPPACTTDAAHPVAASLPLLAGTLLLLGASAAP
bIAP act – increases bovine intestinal alkaline phosphatase activity; purified bovine IAP, CDP-star luminescence, 30 min; stronger effect = higher value; fold of DMSO-control signal, blank-subtracted; activation factor at 20 µM; hit rate 0.17% among 200,000; AID 1016;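 active = activation factor of 2 or more at 20 µM, a signal rise over negative controls twice the positive control's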
hIAP block – human IAP inhibition. P09923. purified IAP, CDP-Star luminescence, 30 min. inhibition, % at 10 µM. hit rate 0.12% among 330,000;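 active = inhibition reaching a set limit with compound at 10 µM in the primary screen, cut at about 35% in these data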;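 also: plate controls were DMSO wells with enzyme for no effect and no-enzyme buffer wells for full effect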
mIAP activ – mouse IAP activation; hit rate 0.24% among 330,000; muIAP, CDP-Star luminescence, 30 min; stronger effect = higher value; 1 = vehicle-only enzyme signal, 0 = enzyme-free wells; activation factor at 10 µM;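 active = activation factor of at least 2 at 20 µM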
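Assay system: mouse IAP enzyme / Compound: DMSO-dissolved test compounds / Timing: 30 min, room temperature / Measured by: luminescence from enzymatic CDP-Star hydrolysis / Control set: DMSO-only wells, enzyme-free buffer wells as negative control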
bIAP inhibitor – blocks bovine intestinal alkaline phosphatase activity; purified bovine IAP, CDP-star luminescence, 30 min; inhibition, % at 20 µM; 190,000 tested, under 10 active; AID 1019;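 active = over 50% inhibition of intestinal alkaline phosphatase at 20 µM in the single-dose screen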
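System: purified bovine intestinal alkaline phosphatase (IAP) enzyme; Input: IAP diluted 1/65,000,000 in the well; Measured by: CDP-star luminescence signal; Compound dosing: 20 µM single dose; Incubation: 30 min reaction at room temperature.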
mIAP inh confirm – mouse IAP inhibition confirmation; hit rate 4.7% among 11,000; purified mouse IAP, CDP-Star luminescence, 30 min; shares compounds with mIAP block; AID 434971; inhibition, % at 10 µM;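 active = inhibition of at least 40% at 10 µM in either of the two replicates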;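 also: plate controls were DMSO wells with enzyme for no effect and buffer wells lacking enzyme for full effect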
* hit, by the source's call; i = inactive; · = not tested or not shown.

SMILES | mIAP block | hIAP act | bIAP act | hIAP block | mIAP activ | bIAP inhibitor | mIAP inh confirm
COc1ccc(C(=O)NC(C)c2cccnc2)cc1S(=O)(=O)N(C)Cc1ccccc1 (stereo unspecified) | 4.1 | 0.893 | · | 10.7 | 0.959 | · | ·
CNC[C@@H]1Oc2ccc(NC(=O)Nc3cccc4ccccc34)cc2C(=O)N([C@@H](C)CO)C[C@@H]1C | -325.1 | 1.02 | · | -2.0 | 4.25* | · | -142.9
COc1cccc(CN2CCC(n3nccc3NC(=O)CCCc3ccccc3)CC2)c1O | -38.5 | 1.63 | · | -62.6 | 1.39 | · | ·
CCCCC1=CC2=C(c3ccco3)C(=O)C(C)(OC(=O)c3ccc(OC)cc3)C(=O)C2=CN1Cc1ccc2c(c1)OCO2 (stereo unspecified) | 43.5* | 0.799 | · | 20.1 | 0.565 | · | 49.7*
CSc1ccc(S(=O)(=O)Nc2ccc(S(=O)(=O)Nc3ccc(C)cc3)cc2)cc1 | 5.3 | 0.832 | 1 | 16.8 | 0.947 | 3.8 | ·
COc1ccccc1NS(=O)(=O)c1cccc(NC(=O)Nc2ccc(Cl)cc2)c1 | -113.0 | 1.04 | 1 | -4.0 | 2.13* | 2.8 | -92.2
Cc1ccc(C)c(NC(=S)NCc2ccccc2)c1 | 1.0 | 0.921 | · | 7.9 | 0.99 | · | ·
C[C@@H]1O[C@@H](OC2C(O)C(OCCc3ccc(O)c(O)c3)OC(CO)C2OC(=O)/C=C/c2ccc(O)c(O)c2)[C@H](O)[C@H](O)[C@H]1O (stereo partly specified) | 45.7* | 0.744 | · | 25.6 | 0.543 | · | 41.5*
CN(c1cccc(NC(=O)Nc2cccc(Cl)c2)c1)S(C)(=O)=O | -272.7 | 1.13 | 0.9 | -12.8 | 3.73* | 7.1 | -147.2
O=C(Cc1nnc(NC(=O)c2ccccc2)s1)N/N=C\c1ccc(O)c(O)c1 | 72.6* | 1.06 | · | -5.9 | 0.274 | · | 78.9*
COc1cccc(NC(=O)CN(C)S(=O)(=O)c2ccc3[nH]c(=O)oc3c2)c1 | 41.6* | 1.11 | · | -10.8 | 0.584 | · | 46.3*
O=C(COc1ccccc1F)Nc1ccc(S(=O)(=O)N2CCCC2)cc1 | -3.6 | 0.985 | · | 1.5 | 1.04 | · | ·
Cc1c(NC(=O)CN2CCN(c3ccc(O)cc3)CC2)c(=O)n(-c2ccccc2)n1C | -5.4 | 0.827 | 1 | 17.3 | 1.05 | -2.4 | ·
NS(=O)(=O)c1cccc(NC(=O)CSc2nnc(-c3ccncc3)n2C2CC2)c1 | 50.2* | 0.946 | · | 5.4 | 0.498 | · | 58.5*
COc1cc([N+](=O)[O-])ccc1NC(=O)NCC1CCN(Cc2ccc(Cl)cc2)CC1 | -2.0 | 0.917 | · | 8.3 | 1.02 | · | ·
CCCSc1cc(NCCOC(=O)CCC)c([N+](=O)[O-])c2nonc12 | 17.3 | 0.907 | 0.4 | 9.3 | 0.827 | · | ·
COc1ccc(-n2c(=O)c3ccccc3n(CC(=O)NCc3ccco3)c2=O)cc1 | 1.5 | 0.936 | 1.1 | 6.4 | 0.985 | -10.3 | ·
CC(N=Cc1cccc(O)c1O)c1ccccc1 (stereo unspecified) | 59.8* | 0.801 | 0.8 | 19.9 | 0.402 | 16.6 | 67.4*
COc1ccc(N2CCN(C(=O)CN(C3CCCCC3)S(C)(=O)=O)CC2)cc1 | -1.2 | 0.889 | 1 | 11.1 | 1.01 | 3.1 | ·
Cc1cc(F)ccc1S(=O)(=O)Nc1ccccc1C(=O)Nc1ncn[nH]1 | 7.4 | 1.09 | 1.6 | -8.9 | 0.926 | -60.9 | ·
COc1ccc(S(=O)(=O)N(C)c2ccc(C(=O)Nc3cccnc3)cc2)cc1OC | 5.0 | 1.04 | · | -3.7 | 0.95 | · | ·
COc1ccc(CNc2ncnc3c2[nH]c2ccccc23)cc1 | -206.5 | 1.65 | · | -64.5 | 3.06* | · | -171.2
O=C(CSc1nnc(-c2ccco2)o1)c1ccccc1 | 43.9* | 1.1 | 0.9 | -9.6 | 0.561 | 6.3 | 43.0*
CC(C)=CCc1c(O)c(CC=C(C)C)c2c(c1O)-c1cc(O)c(O)cc1CC2 | 61.8* | 0.999 | · | 0.1 | 0.382 | · | 60.5*
CC(C)N1CC(C(=O)O)CC1=O (stereo unspecified) | -11.9 | 1.26 | 0.8 | -26.4 | 1.12 | 16.3 | ·
SMILES | mIAP block | hIAP act | bIAP act | hIAP block | mIAP activ | bIAP inhibitor | mIAP inh confirm
COc1ccc(CCNC(=O)c2cc(-c3cc(Cl)cc(Cl)c3)oc2C)cc1 | -299.5 | 1 | 1 | -0.2 | 4* | -3.2 | -107.2
CNC[C@H]1Oc2ccc(NC(=O)Nc3ccc(OC)cc3)cc2C(=O)N([C@@H](C)CO)C[C@H]1C | -199.1 | 1.04 | · | -4.1 | 2.99* | · | -123.1
Cc1ccc(SCc2nc3ccccc3[nH]2)cc1 | 2.3 | 1.08 | 1 | -7.8 | 0.977 | -4.5 | ·
Cc1ccc(Cl)cc1-n1c(SCC(=O)NCCC2=CCCCC2)nc2n[nH]c(C)c2c1=N | 2.4 | 1.66 | · | -65.8 | 0.976 | · | ·
COC(=O)c1ccc(NC(=O)C2CC3CCC2C3)cc1 (stereo unspecified) | -6.9 | 0.938 | · | 6.2 | 1.07 | · | ·
Cc1c(/C=C(\C#N)C(=O)NCc2ccccc2)cc(C#N)n1C | 4.4 | 1.02 | · | -1.6 | 0.956 | · | ·
C=CCn1c(SCC(=O)c2ccc(O)c(O)c2)nnc1-c1cccnc1 | 57.2* | 0.87 | · | 13.0 | 0.428 | · | 62.8*

Screens from PubChem.
